{
  "source": "the M2OR odorant receptor database",
  "data": [
    {"test_system": "T1, A0A140T8K4", "T1 sequence (whole entry)": "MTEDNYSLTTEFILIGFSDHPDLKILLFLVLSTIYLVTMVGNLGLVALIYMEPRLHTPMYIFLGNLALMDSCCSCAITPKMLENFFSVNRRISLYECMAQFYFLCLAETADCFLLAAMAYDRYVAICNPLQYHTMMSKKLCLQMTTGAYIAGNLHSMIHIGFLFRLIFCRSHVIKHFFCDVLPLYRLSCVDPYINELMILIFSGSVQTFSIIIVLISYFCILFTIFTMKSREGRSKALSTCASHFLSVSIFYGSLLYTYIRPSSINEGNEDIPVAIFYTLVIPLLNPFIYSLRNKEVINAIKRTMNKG", "conditions": "stereoisomer not certain", "outline": "(§1)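 Assay methods differ from source to source, frequently being transient luciferase assays in mammalian cell lines. For each receptor–molecule pair, the label responsive (active) applies when the original authors judged the measured signal statistically different from baseline, and non-responsive (inactive) applies otherwise.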", "values": [
      {"smiles": "COc1cc(C(=O)O)ccc1O", "odorant receptor agonist call": "inactive"},
      {"smiles": "CC12CCC(CC1=O)C2(C)C", "note": "(configuration not stated)", "odorant receptor agonist call": "inactive"},
      {"smiles": "CCCCCCCCCS", "odorant receptor agonist call": "inactive"},
      {"smiles": "CCCC(=O)C(C)=O", "odorant receptor agonist call": "inactive"},
      {"smiles": "CCCCCC(=O)CC", "odorant receptor agonist call": "inactive"},
      {"smiles": "CC(=O)OCC=C(C)C", "odorant receptor agonist call": "inactive"},
      {"smiles": "CCCCCCCC(C)=O", "odorant receptor agonist call": "inactive"},
      {"smiles": "CCCCCCCCC(=O)O", "odorant receptor agonist call": "inactive"},
      {"smiles": "c1ccccc1", "odorant receptor agonist call": "inactive"},
      {"smiles": "O=C1CCOc2ccccc21", "odorant receptor agonist call": "inactive"},
      {"smiles": "CCOC(=O)C(C)C", "odorant receptor agonist call": "inactive"},
      {"smiles": "CCCCCCCCCO", "odorant receptor agonist call": "inactive"},
      {"smiles": "CCCCCC=O", "odorant receptor agonist call": "inactive"},
      {"smiles": "CC(C)=CCCC(C)=CCO", "odorant receptor agonist call": "inactive"},
      {"smiles": "CC(C)=CCCC(C)CCO", "note": "(configuration not stated)", "odorant receptor agonist call": "inactive"},
      {"smiles": "C=CCOC(=O)CCCCCC", "odorant receptor agonist call": "inactive"},
      {"smiles": "CCCCCCCCS", "odorant receptor agonist call": "inactive"},
      {"smiles": "CCCCCCCCCC(=O)[O-].[H+]", "odorant receptor agonist call": "inactive"},
      {"smiles": "C=C(C)C1CCC(C)C(=O)C1", "note": "(configuration not stated)", "odorant receptor agonist call": "active"},
      {"smiles": "CC(=O)Oc1ccccc1", "odorant receptor agonist call": "inactive"},
      {"smiles": "CCCCCC1=C(C)CCC1=O", "odorant receptor agonist call": "inactive"},
      {"smiles": "CCCCCCOC(C)=O", "odorant receptor agonist call": "inactive"},
      {"smiles": "CCCCCOC(=O)CCCCC", "odorant receptor agonist call": "inactive"},
      {"smiles": "CCC(=O)C(=O)CC", "odorant receptor agonist call": "inactive"},
      {"smiles": "CCCCC(C)=O", "odorant receptor agonist call": "inactive"},
      {"smiles": "CCCCCCC(C)=O", "odorant receptor agonist call": "inactive"},
      {"smiles": "CCC(=O)O", "odorant receptor agonist call": "inactive"},
      {"smiles": "CCCCCCCCCCO", "odorant receptor agonist call": "inactive"},
      {"smiles": "O=C(c1ccccc1)c1ccccc1", "odorant receptor agonist call": "inactive"},
      {"smiles": "CC(=O)OCc1ccccc1", "odorant receptor agonist call": "inactive"},
      {"smiles": "CCCCOC=O", "odorant receptor agonist call": "inactive"},
      {"smiles": "O=C1Cc2ccccc2O1", "odorant receptor agonist call": "inactive"},
      {"smiles": "CCCCCCCO", "odorant receptor agonist call": "inactive"},
      {"smiles": "CCCCC(=O)CC", "odorant receptor agonist call": "inactive"},
      {"smiles": "CCCCCCCCO", "odorant receptor agonist call": "inactive"},
      {"smiles": "CCCCCCO", "odorant receptor agonist call": "inactive"}
    ]},
    {"test_system": "T2, A0A1L1SVG7", "T2 sequence (whole entry)": "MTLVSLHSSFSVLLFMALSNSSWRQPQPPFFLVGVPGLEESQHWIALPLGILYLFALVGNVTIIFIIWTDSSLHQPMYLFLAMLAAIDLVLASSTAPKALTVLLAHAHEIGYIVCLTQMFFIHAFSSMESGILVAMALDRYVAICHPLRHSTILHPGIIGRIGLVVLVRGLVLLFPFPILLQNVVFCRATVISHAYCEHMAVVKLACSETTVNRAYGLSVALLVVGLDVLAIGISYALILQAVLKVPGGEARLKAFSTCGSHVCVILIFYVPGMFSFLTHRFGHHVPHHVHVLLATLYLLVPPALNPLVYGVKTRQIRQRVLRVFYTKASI", "conditions": "stereoisomer not certain", "outline": "as §1", "values": [
      {"smiles": "COc1cc(C(=O)O)ccc1O", "odorant receptor agonist call": "inactive"},
      {"smiles": "CC12CCC(CC1=O)C2(C)C", "note": "(configuration not stated)", "odorant receptor agonist call": "inactive"},
      {"smiles": "CCCCCCCCCS", "odorant receptor agonist call": "inactive"},
      {"smiles": "CCCC(=O)C(C)=O", "odorant receptor agonist call": "inactive"},
      {"smiles": "CCCCCC(=O)CC", "odorant receptor agonist call": "inactive"},
      {"smiles": "CC(=O)OCC=C(C)C", "odorant receptor agonist call": "inactive"},
      {"smiles": "CCCCCCCC(C)=O", "odorant receptor agonist call": "inactive"},
      {"smiles": "CCCCCCCCC(=O)O", "odorant receptor agonist call": "active"},
      {"smiles": "c1ccccc1", "odorant receptor agonist call": "inactive"},
      {"smiles": "O=C1CCOc2ccccc21", "odorant receptor agonist call": "inactive"},
      {"smiles": "CCOC(=O)C(C)C", "odorant receptor agonist call": "inactive"},
      {"smiles": "CCCCCCCCCO", "odorant receptor agonist call": "inactive"},
      {"smiles": "CCCCCC=O", "odorant receptor agonist call": "inactive"},
      {"smiles": "CC(C)=CCCC(C)=CCO", "odorant receptor agonist call": "inactive"},
      {"smiles": "CC(C)=CCCC(C)CCO", "note": "(configuration not stated)", "odorant receptor agonist call": "inactive"},
      {"smiles": "C=CCOC(=O)CCCCCC", "odorant receptor agonist call": "inactive"},
      {"smiles": "CCCCCCCCS", "odorant receptor agonist call": "inactive"},
      {"smiles": "CCCCCCCCCC(=O)[O-].[H+]", "odorant receptor agonist call": "active"},
      {"smiles": "C=C(C)C1CCC(C)C(=O)C1", "note": "(configuration not stated)", "odorant receptor agonist call": "inactive"},
      {"smiles": "CC(=O)Oc1ccccc1", "odorant receptor agonist call": "inactive"},
      {"smiles": "CCCCCC1=C(C)CCC1=O", "odorant receptor agonist call": "inactive"},
      {"smiles": "CCCCCCOC(C)=O", "odorant receptor agonist call": "inactive"},
      {"smiles": "CCCCCOC(=O)CCCCC", "odorant receptor agonist call": "inactive"},
      {"smiles": "CCC(=O)C(=O)CC", "odorant receptor agonist call": "inactive"},
      {"smiles": "CCCCC(C)=O", "odorant receptor agonist call": "inactive"},
      {"smiles": "CCCCCCC(C)=O", "odorant receptor agonist call": "inactive"},
      {"smiles": "CCC(=O)O", "odorant receptor agonist call": "inactive"},
      {"smiles": "CCCCCCCCCCO", "odorant receptor agonist call": "inactive"},
      {"smiles": "O=C(c1ccccc1)c1ccccc1", "odorant receptor agonist call": "inactive"},
      {"smiles": "CC(=O)OCc1ccccc1", "odorant receptor agonist call": "inactive"},
      {"smiles": "CCCCOC=O", "odorant receptor agonist call": "inactive"},
      {"smiles": "O=C1Cc2ccccc2O1", "odorant receptor agonist call": "inactive"},
      {"smiles": "CCCCCCCO", "odorant receptor agonist call": "inactive"},
      {"smiles": "CCCCC(=O)CC", "odorant receptor agonist call": "inactive"},
      {"smiles": "CCCCCCCCO", "odorant receptor agonist call": "inactive"},
      {"smiles": "CCCCCCO", "odorant receptor agonist call": "inactive"}
    ]}
  ]
}
